Assay results taken from ChEMBL document CHEMBL1124155, “Synthesis and dopamine agonist and antagonist effects of (R)-(-)- and (S)-(+)-11-hydroxy-N-n-propylnoraporphine” (J Med Chem, 1988).

Assays:
Rattus norvegicus [1] = experiment: Stereotyped behavior in rat induced by Aporphines after ip administration at 0.3 mg/kg dose; format: functional; conditions: route intraperitoneal
Outline: (§1)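 Aporphine given ip to rats (doses 0.3–3.0 mg/kg; saline as 0). Stereotyped behavior rated every 10 min for 1 h. Mean stereotypy score, maximum 18.0, ± SEM, N = 6. Student's t test, p < 0.05.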

Rattus norvegicus [2] = experiment: Effect (3 mg/kg) on motor arousal induced by apomorphine; format: functional
Outline: (§2)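 Rats received test enantiomer ip immediately before apomorphine (0.3 mg/kg). They were then placed in a microcomputer-controlled electronic activity monitor for 1 h. Read-out was activity counts per hour, mean ± SEM, N = 6. Comparison was against a saline + apomorphine control by Student's t test.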

Rattus norvegicus [3] = experiment: Effect (3 mg/kg) on motor arousal induced by apomorphine (0.3 mg/kg) expressed as percent control; format: functional; outline: as §2
Rattus norvegicus [4] = experiment: Stereotyped behavior in rat induced by Aporphines after ip administration at 3.0 mg/kg dose; format: functional; conditions: route intraperitoneal; outline: as §1
Rattus norvegicus [5] = experiment: Stereotyped behavior in rat induced by Aporphines after ip administration at 1.0 mg/kg dose; format: functional; conditions: route intraperitoneal; outline: as §1
Rattus norvegicus [6] = experiment: Stereotyped behavior in rat induced by Aporphines after ip administration at 0 mg/kg dose; format: functional; conditions: route intraperitoneal; outline: as §1
D(1A) dopamine receptor = D(1A) dopamine receptor (Rattus norvegicus, UniProt P18901); experiment: Binding affinity against Dopamine receptor D1 from rat brain corpus striatal preparations using [3H]SCH-23390
D(2) dopamine receptor = D(2) dopamine receptor (Rattus norvegicus, UniProt P61169); experiment: Binding affinity against Dopamine receptor D2 from rat brain corpus striatal preparations using [3H]spiperone
Dopamine receptor = experiment: Binding affinity against dopamine agonist sites from rat brain corpus striatal preparations using [3H]ADTN
Rattus norvegicus [7] = experiment: Effect (3 mg/kg) on motor arousal induced by apomorphine (0.3 mg/kg); format: functional; outline: as §2
Rattus norvegicus [8] = experiment: Effect (1 mg/kg) on motor arousal induced by apomorphine (0.3 mg/kg) expressed as percent control; format: functional; outline: as §2
Rattus norvegicus [9] = experiment: Effect (1 mg/kg) on motor arousal induced by apomorphine (0.3 mg/kg); format: functional; outline: as §2
Rattus norvegicus [10] = experiment: Effect (10 mg/kg) on motor arousal induced by apomorphine (0.3 mg/kg) expressed as percent control; format: functional; outline: as §2
Rattus norvegicus [11] = experiment: Effect (0.3 mg/kg) on motor arousal induced by apomorphine; format: functional; outline: as §2
Rattus norvegicus [12] = experiment: Effect on motor arousal induced by apomorphine (0.3 mg/kg) expressed as percent control; format: functional; outline: as §2

D(2) dopamine receptor, sequence (P61169 whole entry): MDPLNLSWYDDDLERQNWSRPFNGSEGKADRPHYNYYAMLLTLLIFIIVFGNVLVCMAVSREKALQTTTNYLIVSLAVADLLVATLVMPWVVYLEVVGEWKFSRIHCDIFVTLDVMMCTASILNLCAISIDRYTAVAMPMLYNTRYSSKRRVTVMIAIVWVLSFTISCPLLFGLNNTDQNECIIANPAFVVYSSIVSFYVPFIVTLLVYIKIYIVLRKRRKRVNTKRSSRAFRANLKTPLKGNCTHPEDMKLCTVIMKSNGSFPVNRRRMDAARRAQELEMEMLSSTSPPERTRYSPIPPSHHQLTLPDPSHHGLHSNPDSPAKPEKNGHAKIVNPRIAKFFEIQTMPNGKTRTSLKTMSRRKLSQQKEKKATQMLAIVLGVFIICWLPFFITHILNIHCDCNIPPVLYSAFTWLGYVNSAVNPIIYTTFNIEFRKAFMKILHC
D(1A) dopamine receptor, sequence (P18901 whole entry): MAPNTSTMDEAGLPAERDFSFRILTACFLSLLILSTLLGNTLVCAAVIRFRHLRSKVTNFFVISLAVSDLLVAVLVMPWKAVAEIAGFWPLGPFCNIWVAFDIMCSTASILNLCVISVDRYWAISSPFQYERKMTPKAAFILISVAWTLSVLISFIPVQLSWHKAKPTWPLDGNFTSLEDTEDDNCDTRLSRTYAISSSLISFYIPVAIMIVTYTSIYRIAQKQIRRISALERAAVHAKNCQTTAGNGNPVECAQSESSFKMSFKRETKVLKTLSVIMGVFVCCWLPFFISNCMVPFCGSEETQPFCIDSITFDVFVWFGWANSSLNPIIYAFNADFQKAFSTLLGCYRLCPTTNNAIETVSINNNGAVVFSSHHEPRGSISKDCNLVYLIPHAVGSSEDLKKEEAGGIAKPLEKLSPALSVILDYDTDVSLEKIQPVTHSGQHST

| SMILES | Activity (Rattus norvegicus [1]) | Activity (Rattus norvegicus [2]) | Control (Rattus norvegicus [3]) | Activity (Rattus norvegicus [4]) | Activity (Rattus norvegicus [5]) | Activity (Rattus norvegicus [6]) | Ki (D(1A) dopamine receptor) | Ki (D(2) dopamine receptor) | Ki (Dopamine receptor) | Activity (Rattus norvegicus [7]) | Control (Rattus norvegicus [8]) | Activity (Rattus norvegicus [9]) | Control (Rattus norvegicus [10]) | Activity (Rattus norvegicus [11]) | Control (Rattus norvegicus [12]) |
| --- | --- | --- | --- | --- | --- | --- | --- | --- | --- | --- | --- | --- | --- | --- | --- |
| CCCN1CCc2cccc3c2[C@H]1Cc1cccc(O)c1-3 | 5.7 | 764 | 151% | 13.8 | 9.5 | 0.8 |  |  |  |  |  |  |  |  |  |
| CCCN1CCc2cccc3c2[C@@H]1Cc1ccccc1-3 |  |  |  |  |  |  | 1340 nM | 115 nM | 278 nM |  |  |  |  |  |  |
| CCCN1CCc2cccc3c2[C@@H]1Cc1cccc(O)c1-3 | 0.6 |  | 43% | 1.3 | 1.7 | 0.8 |  |  |  | 218 | 81% | 410 | 21% |  |  |
| CCCN1CCc2cccc3c2[C@H]1Cc1ccccc1-3 |  |  |  |  |  |  | 340 nM | 2.4 nM | 1.1 nM |  |  |  |  |  |  |
| CN1CCc2cccc3c2[C@H]1Cc1ccc(O)c(O)c1-3 [APOMORPHINE] | 9.7 |  |  | 17.5 | 12.7 | 0.8 |  |  |  |  |  |  |  | 505 | 100% |
